Assay results as given in ChEMBL document CHEMBL4350958, “Rational Design of Short Peptide Variants by Using Kunitzin-RE, an Amphibian-Derived Bioactivity Peptide, for Acquired Potent Broad-Spectrum Antimicrobial and Improved Therapeutic Potential of Commensalism Coinfection of Pathogens” (J Med Chem, 2019).
≈ marks a conversion by molar mass, not a printed value.

What was measured:
[1] = system: Escherichia coli; experiment: Antibacterial activity against Escherichia coli K99 measured after 24 hrs; assay type: functional
Procedure, shortened: (§1)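 Broth microdilution adapted from NCCLS. Mid-log bacteria were diluted in MHB to a final (0.5–1) × 10^5 CFU mL−1. Peptides were serially diluted in 0.2% BSA and mixed with an equal volume of cells. After 24 h at 37 °C, MIC was read at A492 as the lowest concentration inhibiting 95% of growth. At least three independent experiments, each with three technical replicates.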

[2] = system: Escherichia coli; experiment: Antibacterial activity against Escherichia coli ATCC 25922 measured after 18 to 24 hrs in presence of KCl; assay type: functional
[3] = system: Staphylococcus aureus; experiment: Antibacterial activity against Staphylococcus aureus ATCC 29213 measured after 18 to 24 hrs in presence of MgCl2; assay type: functional
[4] = system: Escherichia coli; experiment: Antibacterial activity against Escherichia coli ATCC 25922 measured after 18 to 24 hrs in presence of CaCl2; assay type: functional
[5] = system: Candida albicans; experiment: Antifungal activity against Candida albicans cgmcc2.2086 measured after 48 hrs in presence of NaCl by broth microdilution method; assay type: functional
[6] = system: Staphylococcus aureus; experiment: Bactericidal activity against methicillin-resistant Staphylococcus aureus ATCC 43300 incubated for 24 hrs followed by replating on agar plate and measured after overnight incubation; assay type: functional; details: for MBC: ATCC 43300, 24 h, read-out: MBC>99.9
Procedure, shortened: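 After the 24 h, 37 °C MHB microdilution MIC assay, 50 μL from each well was plated on agar and incubated overnight. MBC taken as lowest peptide concentration killing >99.9% of cells. At least three independent experiments, each with three technical replicates.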

[7] = system: Escherichia coli; experiment: Bactericidal activity against Escherichia coli UB1005 incubated for 24 hrs followed by replating on agar plate and measured after overnight incubation; assay type: functional; details: for MBC: UB1005, 24 h, read-out: MBC>99.9
Procedure, shortened: (§2)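 Mid-log bacteria diluted in MHB to (0.5–1) × 10^5 CFU/mL and mixed 1:1 with peptide serially diluted in 0.2% BSA. After 24 h at 37 °C, 50 μL of each mixture was plated on agar and incubated overnight. MBC taken as the lowest concentration killing >99.9% of cells. At least three independent experiments, each with three technical replicates.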

[8] = system: Escherichia coli; experiment: Antibacterial activity against Escherichia coli 078 measured after 24 hrs; assay type: functional; procedure, shortened: as §1
[9] = system: Candida albicans; experiment: Antifungal activity against Candida albicans cgmcc2.2086 measured after 48 hrs in presence of FeCl by broth microdilution method; assay type: functional
[10] = system: Candida albicans; experiment: Antifungal activity against Candida albicans cgmcc2.2086 measured after 48 hrs in presence of ZnCl by broth microdilution method; assay type: functional
[11] = Bactericidal activity against Salmonella pullorum ATCC 7913 incubated for 24 hrs followed by replating on agar plate and measured after overnight incubation; assay type: functional, Salmonella enterica subsp. enterica serovar Pullorum; details: Salmonella enterica, ATCC 7913, 24 h; read-out: MBC>99.9; procedure, shortened: as §2
[12] = system: Staphylococcus aureus; experiment: Antibacterial activity against Staphylococcus aureus ATCC 29213 measured after 18 to 24 hrs in presence of KCl; assay type: functional
[13] = system: Pseudomonas aeruginosa; experiment: Bactericidal activity against Pseudomonas aeruginosa ATCC 27853 incubated for 24 hrs followed by replating on agar plate and measured after overnight incubation; assay type: functional; details: for MBC: ATCC 27853, 24 h, read-out: MBC>99.9; procedure, shortened: as §2
[14] = system: Staphylococcus aureus; experiment: Antibacterial activity against Staphylococcus aureus ATCC 29213 measured after 18 to 24 hrs in presence of NH4Cl; assay type: functional
Procedure, shortened: (§3)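 MIC broth microdilution (MHB, 0.2% BSA peptide diluent, A492, 95% inhibition) run in the presence of physiological salts at final concentrations of 6 μM NH4Cl or 8 μM ZnCl2. Three independent assays, each with three technical replicates.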

[15] = system: Staphylococcus aureus; experiment: Antibacterial activity against Staphylococcus aureus ATCC 25923 measured after 24 hrs; assay type: functional
Procedure, shortened: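 Broth microdilution modified from NCCLS. Mid-log bacteria at (0.5–1) × 10^5 CFU mL−1 in MHB, mixed with peptides serially diluted in 0.2% BSA. Incubated 24 h at 37 °C, read at A492. MIC taken as lowest concentration giving 95% growth inhibition. At least three independent experiments, each with three technical replicates.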

[16] = system: Staphylococcus aureus; experiment: Antibacterial activity against Staphylococcus aureus ATCC 29213 measured after 18 to 24 hrs in presence of ZnCl2; assay type: functional; procedure, shortened: as §3
[17] = system: Salmonella typhimurium; experiment: Antibacterial activity against Salmonella typhimurium C7731 measured after 24 hrs; assay type: functional, Salmonella enterica subsp. enterica serovar Typhimurium; procedure, shortened: as §1
[18] = system: Candida albicans; experiment: Antifungal activity against Candida albicans cgmcc2.2086 measured after 48 hrs in presence of MgCl by broth microdilution method; assay type: functional
[19] = Therapeutic index, ratio of MHC10 for hemolytic activity in human RBC to MIC95 against Staphylococcus epidermidis ATCC 12228; assay type: toxicity; details: human red blood cells (erythrocytes), read-out: TI
Procedure, shortened: (§4)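 Therapeutic index = MHC divided by MIC. MHC is the lowest concentration giving >10% lysis of human RBC (1 h, 37 °C, 1-128 µM, A576). MIC is 95% growth inhibition by broth microdilution: bacteria in MHB 24 h at 37 °C; Candida in MOPS-buffered RPMI 1640 at (0.5–1) × 10^3 CFU mL−1, 48 h at 28 °C.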

[20] = system: Candida tropicalis; experiment: Fungicidal activity against Candida tropicalis cgmcc2.1975 incubated for 48 hrs followed by replating on YM agar plate and measured after 48 hrs; assay type: functional
Procedure, shortened: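 Yeast diluted in MOPS-buffered RPMI 1640 to (0.5–1) × 10^3 CFU/mL (CLSI M27-A2, modified) and mixed 1:1 with peptide serially diluted in 0.2% BSA. After 48 h at 28 °C, 50 μL per well was plated on YM agar and incubated 48 h at 28 °C. MFC taken as the lowest concentration killing ≥99.9% of cells. Three or more independent experiments, triplicate wells.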

[21] = Therapeutic index, ratio of MHC10 for hemolytic activity in human RBC to MIC95 against Candida tropicalis cgmcc2.1975; assay type: toxicity; details: human red blood cells (erythrocytes), read-out: TI; procedure, shortened: as §4
[22] = Therapeutic index, ratio of MHC10 for hemolytic activity in human RBC to MIC95 against Staphylococcus aureus ATCC 29213; assay type: toxicity; details: human red blood cells (erythrocytes), read-out: TI; procedure, shortened: as §4
[23] = Therapeutic index, ratio of MHC10 for hemolytic activity in human RBC to MIC95 against Staphylococcus aureus ATCC 25923; assay type: toxicity; details: human red blood cells (erythrocytes), read-out: TI; procedure, shortened: as §4
[24] = Conformational stability in pH 7.4 sodium phosphate buffer assessed as absorption spectra at minimum dichroic band at 35 uM by CD spectra analysis; assay type: physicochemical; details: pH 7.4, 35 µM
Procedure, shortened: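 CD spectra from 190 to 250 nm of peptide at 35 μM in 10 mM PBS, 30 mM SDS micelles or 50% TFE, recorded in a 1.0-mm quartz cell. Ellipticity was converted to mean residue ellipticity. Three independent scans, each averaged over more than 3 runs.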

[25] = Cytotoxicity against mouse RAW264.7 cells assessed as cell viability at 2 to 64 uM measured after 18 to 24 hrs by MTT assay relative to control; assay type: cell-based; details: RAW264.7 cells, read-out: Activity
Procedure, shortened: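 MTT assay: RAW264.7 cells seeded at 1.0–2.0×10^4 per well and exposed to peptide (2–64 µM) for 18–24 h at 37 °C in 5% CO2. MTT (0.5 mg/mL) added for 4 h, formazan dissolved in DMSO, read at 570 nm. At least three independent experiments with triplicate wells.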

[26] = Salmonella enterica, C7731, 24 h
[27] = Salmonella enterica subsp. enterica serovar Typhimurium

| Compound | MIC95 ([1]; K99, 24 h) | MIC95 [2] | MIC95 [3] | MIC95 [4] | MIC95 ([5]; cgmcc2.2086, 48 h) | MBC [6] | MBC [7] | MIC95 ([8]; Escherichia coli, 078, 24 h) | MIC95 ([9]; cgmcc2.2086, 48 h) | MIC95 ([10]; cgmcc2.2086, 48 h) | MBC [11] | MIC95 [12] | MIC95 [14] | MIC95 ([15]; ATCC 25923, 24 h) | MIC95 [16] | MIC95 [17, 26] | MIC95 ([18]; cgmcc2.2086, 48 h) | selectivity ratio [19] | MFC<=99.9 [20] | selectivity ratio [21] | further results |
| --- | --- | --- | --- | --- | --- | --- | --- | --- | --- | --- | --- | --- | --- | --- | --- | --- | --- | --- | --- | --- | --- |
| CC(C)(O/N=C(\C(=O)N[C@@H]1C(=O)N2C(C(=O)[O-])=C(C[n+]3ccccc3)CS[C@H]12)c1csc(N)n1)C(=O)O [CEFTAZIDIME] | 0.5 µM (≈ 0.273 µg/mL) | 2 µM | 16 µM | 2 µM | > 128 µM | 32 µM (≈ 17.5 µg/mL) | 2 µM (≈ 1.09 µg/mL) | 0.5 µM (≈ 0.273 µg/mL) | > 128 µM | > 128 µM | 2 µM (≈ 1.09 µg/mL) | 16 µM | 16 µM | 16 µM (≈ 8.75 µg/mL) | 16 µM | 1 µM (≈ 0.547 µg/mL) | > 128 µM | – | – | – | MBC [13]: 4 µM (≈ 2.19 µg/mL) |
| CC[C@H](C)[C@H](NC(=O)CN)C(=O)NCC(=O)N[C@@H](C)C(=O)N[C@H](C(=O)N[C@@H](CC(C)C)C(=O)N[C@@H](CCCCN)C(=O)N[C@H](C(=O)N[C@@H](CC(C)C)C(=O)N[C@H](C(=O)N[C@H](C(=O)NCC(=O)N[C@@H](CC(C)C)C(=O)N1CCC[C@H]1C(=O)N[C@@H](C)C(=O)N[C@@H](CC(C)C)C(=O)N[C@H](C(=O)N[C@@H](CO)C(=O)N[C@@H](Cc1c[nH]c2ccccc12)C(=O)N[C@H](C(=O)N[C@@H](CCCCN)C(=O)N[C@@H](CCCNC(=N)N)C(=O)N[C@@H](CCCCN)C(=O)N[C@@H](CCCNC(=N)N)C(=O)N[C@@H](CCC(N)=O)C(=O)N[C@@H](CCC(N)=O)C(N)=O)[C@@H](C)CC)[C@@H](C)CC)[C@@H](C)O)[C@@H](C)O)C(C)C)C(C)C [MELITTIN] | 2 µM (≈ 5.69 µg/mL) | 2 µM | 4 µM | 8 µM | 8 µM | 4 µM (≈ 11.4 µg/mL) | 2 µM (≈ 5.69 µg/mL) | 2 µM (≈ 5.69 µg/mL) | 4 µM | 4 µM | 2 µM (≈ 5.69 µg/mL) | 4 µM | 4 µM | 8 µM (≈ 22.8 µg/mL) | 4 µM | 2 µM (≈ 5.69 µg/mL) | 4 µM | 0.35 | 4 µM (≈ 11.4 µg/mL) | 0.32 | MBC [13]: 4 µM (≈ 11.4 µg/mL); selectivity ratio [22]: 0.35; selectivity ratio [23]: 0.35 |
| GENTAMICIN | – | 1 µM | 1 µM | 1 µM | – | – | – | – | – | – | – | 1 µM | 1 µM | – | 1 µM | – | – | – | – | – | MIC95 [1]: 0.5 µM; MIC95 [5]: > 128 µM; MBC>99.9 [6]: 16 µM; MBC>99.9 [7]: 1 µM; MIC95 [8]: 0.5 µM; MIC95 [9]: > 128 µM; MIC95 [10]: > 128 µM; MBC>99.9 [13]: 1 µM; MIC95 [15]: 1 µM; MIC95 [17, 27]: 1 µM; MIC95 [18]: > 128 µM |
| H-AARIILRRRFR-NH2 | 8 µM | 64 µM | 32 µM | 128 µM | > 128 µM | 64 µM | 64 µM | 16 µM | > 128 µM | > 128 µM | 32 µM | 32 µM | 16 µM | 32 µM | 16 µM | 8 µM | > 128 µM | 13.4 | 128 µM | 3.17 | Wavelength of minimum CD band [24]: 200 nm; viability at up to 64 µM [25]: 90 to 100%; selectivity ratio [22]: 13.4; selectivity ratio [23]: 13.4 |
| H-AARIILRTRFR-NH2 | 4 µM | 32 µM | 32 µM | > 128 µM | > 128 µM | 32 µM | 8 µM | 4 µM | > 128 µM | > 128 µM | 16 µM | 32 µM | 16 µM | 16 µM | 16 µM | 16 µM | > 128 µM | 16 | 64 µM | 4 | Wavelength of minimum CD band [24]: 200 nm; viability at up to 64 µM [25]: 90 to 100%; selectivity ratio [22]: 16; selectivity ratio [23]: 16 |
| POLYMYXIN B | – | 2 µM | 32 µM | 16 µM | – | – | – | – | – | – | – | 32 µM | 32 µM | – | 32 µM | – | – | – | – | – | MIC95 [1]: 1 µM; MIC95 [5]: 128 µM; MBC>99.9 [6]: 128 µM; MBC>99.9 [7]: 2 µM; MIC95 [8]: 1 µM; MIC95 [9]: 32 µM; MIC95 [10]: 32 µM; MBC>99.9 [13]: 4 µM; MIC95 [15]: 64 µM; MIC95 [17, 27]: 2 µM; MIC95 [18]: 32 µM |
